These results are taken from ChEMBL document CHEMBL1155504, “Synthesis of 4-[(diethylamino)methyl]-phenol derivatives as novel cholinesterase inhibitors with selectivity towards butyrylcholinesterase” (Bioorg Med Chem Lett, 2010).

The term IC50 denotes the point on the concentration scale where inhibition reaches its midpoint. A low value points to greater potency.

Test [1] can be described thus: Selectivity ratio of IC50 for electric eel AChE to IC50 for horse serum BChE. The method in brief: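 Ellman assay for each enzyme: enzyme, DTNB and test compound in 0.1 M potassium phosphate buffer, pH 8.0, pre-incubated 15 min at 37 °C. Started with ATC (AChE) or BTC (BChE) and read at 412 nm for 1 min. Five compound concentrations, each in triplicate; DMSO reference, enzyme-free blank. Ratio taken from the two IC50 values.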

In a further test the target is Acetylcholinesterase (Electrophorus electricus, UniProt O42275). Kind of test: Inhibition of electric eel AChE after 15 mins by Ellman's method. (In general: In Ellman's method for cholinesterases, released thiocholine reacts with DTNB.)
Acetylcholinesterase, sequence (O42275 whole entry): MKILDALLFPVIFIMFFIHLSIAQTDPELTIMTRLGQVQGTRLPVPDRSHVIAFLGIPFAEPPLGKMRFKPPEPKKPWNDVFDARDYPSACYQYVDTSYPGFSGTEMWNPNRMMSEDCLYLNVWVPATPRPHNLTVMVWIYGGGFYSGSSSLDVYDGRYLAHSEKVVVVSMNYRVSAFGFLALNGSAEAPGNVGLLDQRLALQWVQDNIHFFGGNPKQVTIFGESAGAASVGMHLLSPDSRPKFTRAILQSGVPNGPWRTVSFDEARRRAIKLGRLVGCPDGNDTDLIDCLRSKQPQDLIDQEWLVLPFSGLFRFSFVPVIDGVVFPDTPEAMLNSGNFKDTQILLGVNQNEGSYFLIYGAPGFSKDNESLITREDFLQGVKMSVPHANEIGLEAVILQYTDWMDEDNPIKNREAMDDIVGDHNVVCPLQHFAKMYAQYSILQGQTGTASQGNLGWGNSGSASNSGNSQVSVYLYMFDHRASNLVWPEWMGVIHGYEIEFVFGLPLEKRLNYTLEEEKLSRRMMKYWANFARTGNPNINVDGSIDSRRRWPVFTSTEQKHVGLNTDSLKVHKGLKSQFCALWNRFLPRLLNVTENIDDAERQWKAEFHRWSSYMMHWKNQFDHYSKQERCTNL
The next test has as its target Cholinesterase (Equus caballus, UniProt P81908). Kind of test: Inhibition of horse serum BChE after 15 mins by Ellman's method.
For test [2], the target named is Acetylcholinesterase (Electrophorus electricus) (UniProt O42275). As to the kind of experiment: Mixed-type inhibition of electric eel AChE at 50 to 100 nM by Lineweaver-Burke plot analysis. Summed up:
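Ellman assay: enzyme, DTNB and inhibitor in 0.1 M potassium phosphate buffer, pH 8.0, pre-incubated 15 min at 37 °C. Reaction started with acetylthiocholine at 100–400 (unit unclear) and followed by absorbance at 412 nm. Inhibitor absent or at two levels. Inhibition type assigned from Lineweaver–Burk plots (1/V versus 1/[S]).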

The target in test [3] is Cholinesterase (Equus caballus) (UniProt P81908). Kind of test: Mixed-type inhibition of horse serum BChE at 10 to 20 nM by Lineweaver-Burke plot analysis. Summed up:
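Ellman assay: enzyme, DTNB and inhibitor in 0.1 M potassium phosphate buffer, pH 8.0, pre-incubated 15 min at 37 °C. Reaction started with butyrylthiocholine at 100–500 (unit unclear) and followed by absorbance at 412 nm. Inhibitor absent or at two levels. Inhibition type assigned from Lineweaver–Burk plots (1/V versus 1/[S]).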

The source made the active and inactive calls. The calls are words filed in the database; no cut-off is given here.

Cholinesterase, sequence (P81908 whole entry): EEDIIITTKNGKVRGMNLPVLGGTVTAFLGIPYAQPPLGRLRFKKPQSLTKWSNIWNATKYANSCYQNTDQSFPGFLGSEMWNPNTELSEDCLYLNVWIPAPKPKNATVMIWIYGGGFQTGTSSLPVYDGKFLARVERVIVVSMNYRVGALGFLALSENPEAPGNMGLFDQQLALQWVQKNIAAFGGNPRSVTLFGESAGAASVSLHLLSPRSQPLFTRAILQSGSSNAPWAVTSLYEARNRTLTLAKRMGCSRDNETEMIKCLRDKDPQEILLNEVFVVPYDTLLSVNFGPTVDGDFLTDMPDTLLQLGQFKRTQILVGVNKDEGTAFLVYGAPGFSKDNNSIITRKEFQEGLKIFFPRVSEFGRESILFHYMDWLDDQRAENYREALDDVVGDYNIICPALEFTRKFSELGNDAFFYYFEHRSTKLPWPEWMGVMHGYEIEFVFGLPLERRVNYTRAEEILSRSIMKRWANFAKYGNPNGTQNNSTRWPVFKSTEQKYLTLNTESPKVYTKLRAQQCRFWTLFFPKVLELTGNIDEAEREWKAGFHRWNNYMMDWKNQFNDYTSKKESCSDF
Acetylcholinesterase (Electrophorus electricus), sequence (O42275 24-633 limits assumed): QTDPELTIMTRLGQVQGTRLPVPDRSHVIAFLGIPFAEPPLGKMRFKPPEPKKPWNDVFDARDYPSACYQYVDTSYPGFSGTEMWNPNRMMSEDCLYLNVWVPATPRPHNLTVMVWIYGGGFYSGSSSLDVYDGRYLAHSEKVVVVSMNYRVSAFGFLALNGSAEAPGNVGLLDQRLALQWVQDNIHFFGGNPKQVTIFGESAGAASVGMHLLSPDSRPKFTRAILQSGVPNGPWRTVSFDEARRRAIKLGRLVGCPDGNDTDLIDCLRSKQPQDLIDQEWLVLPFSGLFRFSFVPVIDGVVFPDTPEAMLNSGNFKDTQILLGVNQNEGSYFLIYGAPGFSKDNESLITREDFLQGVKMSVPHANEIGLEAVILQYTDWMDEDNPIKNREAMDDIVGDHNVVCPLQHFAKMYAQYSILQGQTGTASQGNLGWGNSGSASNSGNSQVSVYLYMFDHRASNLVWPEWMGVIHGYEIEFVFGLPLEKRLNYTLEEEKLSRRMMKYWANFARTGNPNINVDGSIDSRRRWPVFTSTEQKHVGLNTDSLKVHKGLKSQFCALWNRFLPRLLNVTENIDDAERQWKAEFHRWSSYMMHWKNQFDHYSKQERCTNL
Cholinesterase (Equus caballus), sequence (P81908 whole entry): as the sequence (P81908 whole entry) above

As for `CCN(CC)Cc1ccc(OCCCCCCCCCCN2CCCCC2)cc1`, the Ratio IC50 in test [1] was found to be 7.66. Also, the IC50 at Acetylcholinesterase stood at 0.6 µM; against Cholinesterase, 0.078 µM.

With `CCN(CC)CCCCCCOc1ccc(CN(CC)CC)cc1`, in test [1], the Ratio IC50 is 0.58. The IC50 was determined as 0.96 µM on Acetylcholinesterase and 1.66 µM against Cholinesterase.

Turning to `CCN1CCN(CCCCCCCCOc2ccc(CN(CC)CC)cc2)CC1`, the Ratio IC50 in test [1] came to 5.38. Further, the IC50 on Acetylcholinesterase stood at 0.077 µM; against Cholinesterase, 0.014 µM.

Take `CCN1CCN(CCCCCOc2ccc(CN(CC)CC)cc2)CC1`: the Ratio IC50 in test [1] amounted to 0.57. In addition, the IC50 was 1.76 µM against Acetylcholinesterase and 3.08 µM against Cholinesterase.

Turning to `CCN(CC)Cc1ccc(OCCCCCN2CCN(C)CC2)cc1`, the Ratio IC50 in test [1] was 0.27. Also, the IC50 on Acetylcholinesterase was found to be 2.48 µM; on Cholinesterase, 9.35 µM.

As to `CCN(CC)Cc1ccc(OCCCCCCCCN2CCN(C)CC2)cc1`, in test [1], the Ratio IC50 is 18.6. Besides, the IC50 against Acetylcholinesterase is 0.21 µM; against Cholinesterase it was 0.011 µM.

In the case of `CCN(CC)CCCCCCCCOc1ccc(CN(CC)CC)cc1`, the Ratio IC50 in test [1] turned out to be 2.99. In addition, the half-maximal inhibitory concentration (IC50) against Acetylcholinesterase turned out to be 0.14 µM; on Cholinesterase, 0.048 µM.

As to `CCN(CC)Cc1ccc(OCCCCCCN2CCCCC2)cc1`, the Ratio IC50 in test [1] came to 0.65. Moreover, the figures for the IC50 on Acetylcholinesterase and against Cholinesterase were 0.89 µM and 1.37 µM, respectively.

On to `CCN1CCN(CCCCCCCCCCOc2ccc(CN(CC)CC)cc2)CC1`, for which the Ratio IC50 in test [1] was found to be 3.1. Besides, the IC50 against Acetylcholinesterase was 0.58 µM; against Cholinesterase, 0.19 µM.

As for `CCCN(CCC)CCCCOc1ccc(CN(CC)CC)cc1`, in test [1], the Ratio IC50 was 1.17. Moreover, the figures for the concentration for half-maximal inhibition (IC50) against Acetylcholinesterase and on Cholinesterase were 13.7 µM and 11.7 µM, respectively.

As for `CCCCN(CCCC)CCCCCCCCOc1ccc(CN(CC)CC)cc1`, the Ratio IC50 in test [1] worked out at 8.45. Also, the results for the IC50 at Acetylcholinesterase and on Cholinesterase were 0.14 µM and 0.017 µM, respectively.

As for `CCCCN(CCCC)CCCCCCCCCCOc1ccc(CN(CC)CC)cc1`, in test [1], the Ratio IC50 is 16.5. The figures for the half-inhibitory concentration (IC50) against Acetylcholinesterase and at Cholinesterase were 0.26 µM and 0.015 µM, respectively.

On to `CCN(CC)Cc1ccc(OCCCCCCN2CCCC2)cc1`, for which, in test [1], the Ratio IC50 turned out to be 0.34. In addition, the figures for the IC50 at Acetylcholinesterase and at Cholinesterase were 0.44 µM and 1.28 µM, respectively.

As for `CCN(CC)CCCCCCCCCCOc1ccc(CN(CC)CC)cc1`, the Ratio IC50 in test [1] was 11.3. The IC50 at Acetylcholinesterase stood at 0.31 µM; against Cholinesterase, 0.027 µM.

Regarding `CCCCN(CCCC)CCCCCCOc1ccc(CN(CC)CC)cc1`, the Ratio IC50 in test [1] came out at 2.92. For the same compound, the half-maximal inhibitory concentration (IC50) at Acetylcholinesterase was determined as 0.67 µM; on Cholinesterase, 0.23 µM.

As for `CCCN(CCC)CCCCCCCCOc1ccc(CN(CC)CC)cc1`, the Ratio IC50 in test [1] was determined as 18.8. Moreover, the IC50 on Acetylcholinesterase amounted to 0.17 µM; against Cholinesterase it was 0.0091 µM.

On to `CCN(CC)Cc1ccc(OCCCCCN2CCCC2)cc1`, for which the Ratio IC50 in test [1] amounted to 0.32. In addition, the values for the IC50 on Acetylcholinesterase and at Cholinesterase were 0.5 µM and 1.54 µM, respectively.

With `CCN(CC)Cc1ccc(OCCCCCCN2CCN(C)CC2)cc1`, the Ratio IC50 in test [1] was 0.48. Besides, the IC50 was found to be 1.82 µM against Acetylcholinesterase and 3.76 µM against Cholinesterase.

`CCN(CC)Cc1ccc(OCCCCCCCCN2CCCC2)cc1`: the Ratio IC50 in test [1] is 5.42. The values for the 50% inhibitory concentration (IC50) against Acetylcholinesterase and against Cholinesterase were 0.084 µM and 0.015 µM, respectively.

Take `CCN(CC)CCCCOc1ccc(CN(CC)CC)cc1`: the Ratio IC50 in test [1] came out at 3.87. The IC50 against Acetylcholinesterase stood at 10.6 µM; on Cholinesterase it was 2.74 µM.

Consider `CCCN(CCC)CCCCCCCCCCOc1ccc(CN(CC)CC)cc1`, for which the Ratio IC50 in test [1] stood at 13.1. For the same compound, the results for the IC50 on Acetylcholinesterase and at Cholinesterase were 0.34 µM and 0.026 µM, respectively.

As to `CCN(CC)Cc1ccc(OCCCCCCCCCCN2CCN(C)CC2)cc1`, the Ratio IC50 in test [1] turned out to be 16.5. Further, the IC50 turned out to be 0.54 µM on Acetylcholinesterase and 0.033 µM against Cholinesterase.

As for `CCN1CCN(CCCCCCOc2ccc(CN(CC)CC)cc2)CC1`, the Ratio IC50 in test [1] was found to be 0.74. In addition, the IC50 against Acetylcholinesterase was determined as 1.62 µM; against Cholinesterase, 2.2 µM.

`CCCN(CCC)CCCCCOc1ccc(CN(CC)CC)cc1`: the Ratio IC50 in test [1] stood at 3.13. Besides, the values for the IC50 against Acetylcholinesterase and on Cholinesterase were 5.59 µM and 1.78 µM, respectively.

In the case of `CCN(CC)Cc1ccc(OCCCCCN2CCCCC2)cc1`, in test [1], the Ratio IC50 was found to be 6.44. The half-maximal inhibitory concentration (IC50) against Acetylcholinesterase came out at 4.31 µM; on Cholinesterase, 0.67 µM.

Consider `CCCCN(CCCC)CCCCOc1ccc(CN(CC)CC)cc1`, for which the Ratio IC50 in test [1] worked out at 4.01. The IC50 against Acetylcholinesterase came out at 10.3 µM; on Cholinesterase it was 2.52 µM.

In the case of `CCCN(CCC)CCCCCCOc1ccc(CN(CC)CC)cc1`, the Ratio IC50 in test [1] was determined as 1.61. Further, the IC50 against Acetylcholinesterase was 2.16 µM; against Cholinesterase, 1.34 µM.

On to `CCN(CC)Cc1ccc(OCCCCN2CCCC2)cc1`, for which the Ratio IC50 in test [1] is 2.44. Also, the IC50 is 3.42 µM on Acetylcholinesterase and 1.4 µM against Cholinesterase.

Take `CCN(CC)Cc1ccc(OCCCCN2CCCCC2)cc1`: the Ratio IC50 in test [1] is 9.4. The half-inhibitory concentration (IC50) was determined as 6.74 µM at Acetylcholinesterase and 0.71 µM against Cholinesterase.

For the compound `CCN(CC)Cc1ccc(OCCN2CCCCC2)cc1`, the Ratio IC50 in test [1] was 1.35. Also, the values for the IC50 against Acetylcholinesterase and on Cholinesterase were 13.7 µM and 10.1 µM, respectively.

Turning to `CCN(CC)Cc1ccc(OCCCCCCCCCCN2CCCC2)cc1`, the Ratio IC50 in test [1] is 4.41. In addition, the IC50 against Acetylcholinesterase stood at 0.3 µM; against Cholinesterase it was 0.068 µM.

Regarding `CCN(CC)Cc1ccc(OCCN2CCN(C)CC2)cc1`, the Ratio IC50 in test [1] was determined as 0.56. Further, the IC50 was found to be 11.5 µM at Acetylcholinesterase and 20.3 µM on Cholinesterase.

With `CCN(CC)CCCCCOc1ccc(CN(CC)CC)cc1`, the Ratio IC50 in test [1] is 1.89. Moreover, the IC50 against Acetylcholinesterase stood at 8.37 µM; against Cholinesterase, 4.42 µM.

Turning to `CCN(CC)Cc1ccc(OCCCCN2CCN(C)CC2)cc1`, the Ratio IC50 in test [1] amounted to 0.57. Also, the figures for the IC50 at Acetylcholinesterase and at Cholinesterase were 5.58 µM and 9.73 µM, respectively.

Consider `CCN(CC)Cc1ccc(OCCCCCCCCN2CCCCC2)cc1`, for which the Ratio IC50 in test [1] amounted to 12.5. Also, the values for the half-inhibitory concentration (IC50) on Acetylcholinesterase and on Cholinesterase were 0.092 µM and 0.0073 µM, respectively. In test [2], the inhibition entry is “Active”. In addition, the outcome in test [3] was Active.

On to `CCCCN(CCCC)CCCCCOc1ccc(CN(CC)CC)cc1`, for which the Ratio IC50 in test [1] stood at 1.29. The half-maximal inhibitory concentration (IC50) against Acetylcholinesterase turned out to be 2.46 µM; against Cholinesterase, 1.9 µM.
